Only a selection was taken, and hits are over-represented in it overall.
INS-1E rescue – protection of INS-1E cells from cytokine death, primary screen, ATP luminescence, single point | INS-1E cytokine-induced death, 48 h; normalised: neutral wells 0, positive control 100 | protection from cytokine-induced ATP loss, % at 10 µM | actives 0.1% (n = 20,000);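 active = mean replicate protection from cytokine-induced ATP loss at least 50% and at least 75% of replicates each reaching 50%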
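Material: INS-1E rat cells; Quantity: 8000 cells/well; Buffer or medium: phenol-red-free RPMI with 5% fetal bovine serum; Probe or stimulus: cytokine cocktail of IFN-γ, TNF-α and IL-1β; Compound dosing: single test concentration per compound, delivered by pin transfer; Incubation: 48 h co-treatment, 10 min post-lysis read; Signal: CellTiter-Glo luminescence.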
A1 apoptosis 2 – A1 inhibitors via caspase activation, primary screen, cell-based, luminescence, HTS, two replicates; caspase activation, % (no concentration beside the values); 24,000 tested, under 10 active; MEF A1-2A-BIM cells, caspase-Glo luminescence, 3 h; percent of clofoctol response, DMSO zero; AID 2465, 2010; in the data active = caspase activation above about 5.9%
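Test system – A1-2A-BIM-expressing MEF cells · Input – 2500 cells/well · Medium – RPMI-1640 growth medium with 10% FBS · Compound dosing – 50 nL pinned compound · Timing – 3 h compound exposure at 37 °C · Technique – Caspase-Glo luminescence (DEVD substrate) · Evaluation – Caspase-3/7 activity from luminescence increase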
T cruzi HTS – inhibitors of intracellular Trypanosoma cruzi, primary screen, cell-based, plate reader, single point, set 2; intracellular Trypanosoma cruzi in host cells; activity score (inhibition), % at 5.01 µM; actives 4.9% (n = 22,000); in the data active = activity score above about 55%;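 note: parasites and compound incubated about four days before reading; 0% = median of neutral control wells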
The depositor's hits bear a star; · = not tested or not shown.

SMILES | INS-1E rescue | A1 apoptosis 2 | T cruzi HTS
C[C@@H]1CCCCO[C@@H](CN(C)Cc2ccc(C(=O)O)cc2)[C@H](C)CN([C@H](C)CO)C(=O)c2cc(NS(C)(=O)=O)ccc2O1 | · | -0.1 | ·
COc1ccc(CN(C)C[C@@H]2Oc3ccc(NS(=O)(=O)c4ccc(Cl)cc4)cc3CC(=O)N([C@H](C)CO)C[C@@H]2C)cc1 | -0.9 | -0.3 | 27.3
C[C@@H]1CN([C@@H](C)CO)C(=O)c2cc(NC(=O)CCCN(C)C)ccc2O[C@H]1CN(C)S(=O)(=O)c1cn(C)cn1 | -1.9 | 1.0 | -22.2
C[C@@H]1CN([C@H](C)CO)C(=O)c2cccc(NC(=O)c3cnccn3)c2O[C@H]1CN(C)Cc1ccc(Oc2ccccc2)cc1 | -21.8 | · | 33.2
C[C@H](CO)N1C[C@H](C)[C@@H](CN(C)Cc2ccc(C(=O)Nc3ccccc3N)cc2)Oc2c(NC(=O)c3nc4ccccc4s3)cccc2C1=O | 1.8 | 0.0 | 70.9*
COc1ccc(S(=O)(=O)Nc2ccc3c(c2)CC(=O)N([C@H](C)CO)C[C@H](C)[C@H](CN(C)Cc2ccc(C(=O)Nc4ccccc4N)cc2)O3)cc1 | 53.0* | 0.0 | 59.2*
C[C@H](CO)N1C[C@H](C)[C@H](CN(C)Cc2ccncc2)Oc2c(NC(=O)c3ccncc3)cccc2C1=O | 4.0 | 0.1 | -8.0
CC(C)(C)OC(=O)NC/C=N/NC(=O)CCCCC(=O)NO | -1.2 | 0.6 | -11.6
C[C@H]1CN([C@@H](C)CO)C(=O)Cc2cc(NC(=O)Nc3ccc(C(F)(F)F)cc3)ccc2O[C@H]1CN(C)Cc1ccccc1 | -89.4 | · | 70.3*
C[C@@H]1CN([C@@H](C)CO)C(=O)c2cc(N(C)C)ccc2O[C@@H]1CN(C)Cc1ccc(Cl)c(Cl)c1 | -10.9 | · | 64.2*
C[C@@H]1CN([C@@H](C)CO)C(=O)c2cccc(NS(=O)(=O)c3cn(C)cn3)c2O[C@H]1CN(C)S(=O)(=O)c1cccs1 | 13.7 | -0.4 | -25.2
C[C@H](CO)N1C[C@H](C)[C@@H](CN(C)Cc2ccc3c(c2)OCO3)Oc2c(NC(=O)c3ccncc3)cccc2C1=O | 15.1 | -0.2 | 76.1*
O=C(CCCCCC(=O)N/N=C/c1ccc(F)cc1)NO | · | 1.0 | ·
C[C@H](CO)N1C[C@H](C)[C@@H](CN(C)S(=O)(=O)c2ccc(Cl)cc2)Oc2ccc(NC(=O)CCCN(C)C)cc2C1=O | · | · | 7.2
C[C@@H]1CN([C@H](C)CO)C(=O)c2cccc(NC(=O)c3ccc(-c4nccs4)cc3)c2O[C@H]1CN(C)Cc1ccccc1 | -13.2 | -1.0 | 38.6
Cc1ccc(S(=O)(=O)Nc2ccc3c(c2)CC(=O)N([C@H](C)CO)C[C@@H](C)[C@H](CN(C)Cc2ccc(Cl)c(Cl)c2)O3)cc1 | 1.5 | · | 64.8*
C[C@H](CO)N1C[C@H](C)[C@H](CN(C)C(=O)Nc2ccc(F)cc2)Oc2ncc(C#Cc3ccc(F)cc3)cc2C1=O | · | · | 25.9
C[C@H]1CN([C@@H](C)CO)C(=O)c2cccc(NC(=O)c3nc4ccccc4s3)c2O[C@@H]1CN(C)S(=O)(=O)c1ccccc1 | -12.8 | · | 72.9*
C[C@H]1CN([C@@H](C)CO)C(=O)c2cc(NS(=O)(=O)c3ccc(Cl)cc3)ccc2O[C@@H]1CN(C)Cc1ccc(C(F)(F)F)cc1 | -22.9 | -0.9 | 57.9*
C[C@H](CO)N1C[C@H](C)[C@H](CN(C)S(=O)(=O)c2cccc(F)c2)Oc2ncc(-c3cc4ccccc4o3)cc2C1=O | -21.5 | -1.2 | 64.1*
C[C@H]1CN([C@@H](C)CO)C(=O)Cc2cc(NC(=O)Nc3ccc(F)cc3)ccc2O[C@H]1CN(C)Cc1ccc(C(=O)Nc2ccccc2N)cc1 | -5.9 | -1.0 | 56.5*
C[C@H](CO)N1C[C@H](C)[C@H](CN(C)Cc2ccc(Oc3ccccc3)cc2)Oc2c(NC(=O)Nc3cccc4ccccc34)cccc2C1=O | -59.2 | -0.3 | 65.6*
C[C@H](CO)N1C[C@H](C)[C@H](CN(C)S(=O)(=O)c2ccc(Cl)cc2)Oc2c(NC(=O)c3ccc(-c4nccs4)cc3)cccc2C1=O | -37.5 | -0.5 | 63.4*
NC(=O)[C@@H]1[C@H]2C(=O)O[C@H](c3ccccc3)[C@H](c3ccccc3)N2[C@H](c2ccccc2OCCO)[C@@]12C(=O)Nc1ccc(C#CC3(O)CCCCCC3)cc12 | · | 0.0 | ·
C[C@@H]1CN([C@H](C)CO)C(=O)c2cccc(NC(=O)Nc3ccccc3)c2O[C@H]1CN(C)C(=O)Nc1ccc(C(F)(F)F)cc1 | 2.9 | 0.1 | 0.0
SMILES | INS-1E rescue | A1 apoptosis 2 | T cruzi HTS
O=C(CCCCCC(=O)N/N=C/c1ccc(OCCO)cc1)NO | · | 0.7 | ·
COCCOC(=O)N1C(=O)[C@@]2(c3cc(C#CC4=CCCCC4)ccc31)[C@H](c1ccccc1OCCO)N1[C@H](c3ccccc3)[C@H](c3ccccc3)OC(=O)[C@H]1[C@@H]2C(N)=O | · | -0.8 | ·
C[C@H](CO)N1C[C@H](C)[C@H](CN(C)S(=O)(=O)c2ccc(Cl)cc2)Oc2c(NC(=O)Nc3ccccc3)cccc2C1=O | -6.5 | · | -73.4
C[C@@H]1CN([C@@H](C)CO)C(=O)c2cccc(NC(=O)c3ccc(-c4nccs4)cc3)c2O[C@@H]1CN(C)Cc1ccc(Cl)c(Cl)c1 | -46.8 | 0.3 | 35.5
C[C@@H]1CCCCO[C@H](CN(C)Cc2ccc(Cl)c(Cl)c2)[C@@H](C)CN([C@H](C)CO)C(=O)c2cc(NC(=O)Nc3ccc4c(c3)OCO4)ccc2O1 | -26.3 | · | 68.6*
Cc1noc(C)c1S(=O)(=O)Nc1ccc2c(c1)C(=O)N([C@H](C)CO)C[C@@H](C)[C@H](CN(C)Cc1ccc(C(=O)Nc3ccccc3N)cc1)O2 | -7.0 | 0.7 | 51.7
COCCCNC(=O)[C@]1(CCS(=O)(=O)c2ccccc2)N=C(c2ccc(OCCCO)cc2)O[C@@H]1c1ccccc1 | · | 1.1 | ·
Cc1noc(C)c1S(=O)(=O)Nc1ccc2c(c1)C(=O)N([C@@H](C)CO)C[C@H](C)[C@H](CN(C)C)OCCCC[C@@H](C)O2 | · | -0.1 | ·
C[C@H]1CN([C@@H](C)CO)C(=O)c2cccc(NC(=O)Nc3ccccc3)c2O[C@@H]1CN(C)Cc1ccc(Oc2ccccc2)cc1 | -26.6 | -0.3 | 33.8
C[C@H]1CN([C@@H](C)CO)C(=O)c2cc(NC(=O)NC3CCCCC3)ccc2O[C@@H]1CN(C)Cc1ccc2c(c1)OCO2 | -8.0 | 0.7 | -5.3
C[C@@H]1CN([C@@H](C)CO)C(=O)Cc2cc(NC(=O)Cc3cn(C)c4ccccc34)ccc2O[C@@H]1CN(C)Cc1ccncc1 | -9.2 | 0.2 | 64.8*
Cc1ccc(S(=O)(=O)Nc2ccc3c(c2)CC(=O)N([C@@H](C)CO)C[C@H](C)[C@H](CN(C)S(=O)(=O)c2ccc(C)cc2)O3)cc1 | -0.9 | · | -1.5
C[C@H](CO)N1C[C@H](C)[C@@H](CN(C)Cc2ccc(Oc3ccccc3)cc2)Oc2c(NC(=O)C3CC3)cccc2C1=O | -24.6 | -1.3 | 47.6
C[C@H]1CN([C@@H](C)CO)C(=O)Cc2cc(NC(=O)Nc3ccc(C(F)(F)F)cc3)ccc2O[C@H]1CN(C)Cc1ccc2c(c1)OCO2 | -23.9 | · | 59.7*
O=C(NO)c1ccc(C(=O)N/N=C/c2ccc[nH]2)cc1 | -3.9 | · | -2.8
COc1cc(Br)cc(/C=N/NC(=O)CCCCCC(=O)Nc2ccccc2O)c1O | -6.8 | -0.5 | 33.6
O=C(N/N=C/c1cc(Br)cs1)c1ccccn1 | -3.6 | -10.2 | -16.1
O=C(N/N=C/[C@H](O)[C@H](O)[C@@H](O)[C@@H](O)CO)c1ccccc1O | -5.9 | 0.3 | -8.5
CC(C)(C)OC(=O)Nc1ccc(/C=N/NC(=O)c2ccc(C(=O)NO)cc2)cc1 | 17.1 | · | -17.3
C[C@@H]1CN([C@@H](C)CO)C(=O)Cc2cc(NC(=O)NC3CCCCC3)ccc2O[C@H]1CN(C)Cc1ccccc1 | · | 0.2 | ·

Screening results: PubChem BioAssay, Broad Institute
